Test results: PubChem BioAssay
Active and inactive are the calls of the source. Rule as the data show it, unless noted: active = inhibition above about 30%; inactive = the rest.

Tests used:
[1] = Her2 expression decrease, cell viability multiplex – SKBR3 breast tumor cells, AlphaScreen, ATP viability, primary screen (AID 461;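 active = Her2 level under about 52% in both replicate screens, with viability over 70% of control, limit read from the data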;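 as to Her2 level: lower value means less Her2 protein in the cells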;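 as to viability: percent of carrier control wells set as 100% viability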); conditions: SKBR3 Her2 protein level, 18-24 h, measured here: SKBR3 viability, ATP luminescence, at 10 µM
[2] = biological target: Receptor tyrosine-protein kinase erbB-2 (Homo sapiens) (UniProt P04626); test: as above; conditions: 18-24 h, at 10 µM, stronger effect = lower value
Chain of Receptor tyrosine-protein kinase erbB-2 (Homo sapiens) (P04626 whole entry, looked up): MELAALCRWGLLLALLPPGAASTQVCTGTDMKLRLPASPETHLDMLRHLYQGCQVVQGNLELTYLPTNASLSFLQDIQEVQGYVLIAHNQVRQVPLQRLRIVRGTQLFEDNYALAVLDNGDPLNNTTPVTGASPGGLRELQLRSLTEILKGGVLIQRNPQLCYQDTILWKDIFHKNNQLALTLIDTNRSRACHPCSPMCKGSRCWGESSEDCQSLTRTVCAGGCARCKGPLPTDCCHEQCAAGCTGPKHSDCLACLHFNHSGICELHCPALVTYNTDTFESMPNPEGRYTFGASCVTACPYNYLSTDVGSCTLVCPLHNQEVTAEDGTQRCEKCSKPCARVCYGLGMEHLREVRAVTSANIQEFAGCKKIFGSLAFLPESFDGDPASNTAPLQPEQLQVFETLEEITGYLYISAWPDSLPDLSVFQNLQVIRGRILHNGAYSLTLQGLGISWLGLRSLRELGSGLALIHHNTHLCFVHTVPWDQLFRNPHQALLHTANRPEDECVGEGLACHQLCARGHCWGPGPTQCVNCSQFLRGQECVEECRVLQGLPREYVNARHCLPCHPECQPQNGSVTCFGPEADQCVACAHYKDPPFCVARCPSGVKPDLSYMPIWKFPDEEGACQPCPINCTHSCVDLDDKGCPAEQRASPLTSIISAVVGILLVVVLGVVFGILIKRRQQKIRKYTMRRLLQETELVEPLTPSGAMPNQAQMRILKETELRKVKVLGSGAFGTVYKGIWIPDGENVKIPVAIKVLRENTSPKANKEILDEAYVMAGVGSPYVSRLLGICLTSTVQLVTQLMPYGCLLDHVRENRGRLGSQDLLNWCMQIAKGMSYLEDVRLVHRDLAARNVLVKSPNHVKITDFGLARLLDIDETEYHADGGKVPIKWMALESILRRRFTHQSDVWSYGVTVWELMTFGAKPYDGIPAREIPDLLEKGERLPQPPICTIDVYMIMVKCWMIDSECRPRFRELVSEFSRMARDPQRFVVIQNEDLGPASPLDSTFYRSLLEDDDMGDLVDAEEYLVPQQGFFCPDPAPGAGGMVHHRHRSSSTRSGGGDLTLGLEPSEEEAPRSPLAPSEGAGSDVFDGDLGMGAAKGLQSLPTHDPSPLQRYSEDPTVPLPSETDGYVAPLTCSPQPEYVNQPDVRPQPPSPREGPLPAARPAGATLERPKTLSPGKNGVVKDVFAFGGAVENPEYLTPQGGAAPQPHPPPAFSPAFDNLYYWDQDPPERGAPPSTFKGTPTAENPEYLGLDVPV

[3] = reduced viability of SK-BR-3 breast cancer cells – cell-based, 24 h, human, pilot screen (AID 572;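 active = viability at or below 10% of carrier control in both of two separate runs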;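 also: compound exposure lasted between 18 and 24 h rather than exactly 24 h; 100% = carrier-treated control wells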); conditions: SK-BR-3 viability, CellTiter-Glo luminescence, at 10 µM, stronger effect = lower value
[4] = HUVEC growth inhibition – cell-based, human, primary screen (AID 575;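 active = viability at or below 30% in both replicate assays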;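 also: 100% = median of untreated cell wells with 0.1% DMSO on each plate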); conditions: HUVEC proliferation, CellTiter-Glo luminescence, 72 h; at 10 µM; stronger effect = lower value
Procedure, shortened: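 Test system: primary human umbilical vein endothelial cells. Quantity: 1250 cells/well. Compound: single 10 µM dose, 0.1% DMSO, from 5x medium stock. Timing: 72 h treatment at 37 °C. Detection: ATP-based CellTiter-Glo luminescent read. Benchmarks: vehicle and MePR control wells. Format: 384-well plates coated with collagen.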

[5] = H69AR cell proliferation blockers – human, duplicate replicates, primary screen (AID 580;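 active = viability at or under a set limit in both replicates, limit being median viability minus 3 SD, cut at about 48% in these data, passing the limit was not always enough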;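 also: 100% = mean luminescence of untreated wells and 0% = no signal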); conditions: H69AR lung tumor cells viability, ATP luminescence, 72 h; at 10 µM; stronger effect = lower value
[6] = MRP1 drug-resistance reversers in H69AR cells – cell-based, doxorubicin co-treatment, pilot screen (AID 601;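 active = viability loss from added drug above about 55%, and viability with drug at most 40%, in both replicates, limit read from the data, passing the limit was not always enough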); conditions: CellTiter-Glo, 72 h, at 10 µM; for differential viability (reversal): stronger effect = higher value
[7] = yeast transport mutant growth inhibition pilot in 384-well plates, post-Golgi transport modulator project (AID 636; in the data active = inhibition above about 31%); conditions: absorbance 615 nm, about 18 h, stronger effect = higher value
[8] = growth suppression of yeast trafficking mutant, preliminary HTS, modulators of trafficking downstream of Golgi apparatus project, 1536-format plate, OD 615 nm (AID 637); conditions: yeast transport mutant growth, absorbance 615 nm, 18 h; stronger effect = higher value
[9] = H69AR cells + 2 uM doxorubicin, measured here: viability with 2 uM doxorubicin, stronger effect = lower value
[10] = H69AR cells, compound alone cytotoxicity

Row | Compound | viability [1] | Her2 level [2] | viability [3] | viability [4] | viability [5] | differential viability (reversal) ([6]; H69AR cells + 2 uM doxorubicin) | viability [6, 9] | viability [6, 10] | inhibition [7] | inhibition [8]
1 | O=C(Nc1ccc(S(=O)(=O)NC2CCCC2)cc1)c1cnccn1 | 92% | 82.5% (inactive) | 92% (inactive) | 104% (inactive) | 93.7% (inactive) | 2.56% (inactive) | 91.2% | 93.7% | -2.5% (inactive) | -4% (inactive)
2 | CC(C)C(=O)Nc1ccc2c(c1)nc1n2CCSC1 | 104% | 95% (inactive) | 104% (inactive) | 111% (inactive) | 95.4% (inactive) | 10.4% (inactive) | 85% | 95.4% | -0.78% (inactive) | -6.83% (inactive)
3 | CCOC(=O)CSc1nnc(-c2cccnc2)n1Cc1ccccc1 | 91.5% | 108% (inactive) | 91.5% (inactive) | 106% (inactive) | 96.4% (inactive) | 0.125% (inactive) | 96.2% | 96.4% | 1.45% (inactive) | -12.3% (inactive)
4 | CCOC(=O)c1c(NC(=O)CSc2nnc(-c3ccc(OC)cc3)o2)sc2c1CCC2 | 88% | 100% (inactive) | 88% (inactive) | 76.1% (inactive) | 82.1% (inactive) | -8.29% (inactive) | 90.4% | 82.1% | -0.26% (inactive) | -1.77% (inactive)
5 | COCCSc1ccccc1C(=O)Nc1cc(C)on1 | 91% | 90% (inactive) | 91% (inactive) | 95.4% (inactive) | 94.5% (inactive) | 4.69% (inactive) | 89.8% | 94.5% | 0.39% (inactive) | -2.74% (inactive)
6 | O=S(=O)(c1ccccc1)c1nc(-c2ccco2)oc1NCCCN1CCOCC1 | 91% | 100% (inactive) | 91% (inactive) | 84.6% (inactive) | 95.4% (inactive) | -1.43% (inactive) | 96.8% | 95.4% | -1.73% (inactive) | -3.23% (inactive)
7 | CCOc1cc(S(=O)(=O)NCc2ccccn2)c(C)cc1C | 92.5% | 84.5% (inactive) | 92.5% (inactive) | 96.8% (inactive) | 100% (inactive) | 6.28% (inactive) | 94.1% | 100% | -5.53% (inactive) | -4.76% (inactive)
8 | CCCN(S(=O)(=O)c1ccc(OCC)cc1)S(=O)(=O)c1cccs1 | 89% | 100% (inactive) | 89% (inactive) | 88.1% (inactive) | 89.8% (inactive) | 5.81% (inactive) | 84% | 89.8% | 0.8% (inactive) | -10.8% (inactive)
9 | Cn1cnnc1SCC(=O)Nc1ccccc1Sc1ccccc1 | 107% | 91.5% (inactive) | 107% (inactive) | 113% (inactive) | 98.8% (inactive) | 8.32% (inactive) | 90.4% | 98.8% | -8.24% (inactive) | 4.67% (inactive)
10 | COc1ccc(C(=O)Nc2ccc(S(=O)(=O)NC(C)=O)cc2)cc1 | 120% | 100% (inactive) | 120% (inactive) | 96.5% (inactive) | 93.1% (inactive) | -5.71% (inactive) | 98.8% | 93.1% | -4.13% (inactive) | -2.26% (inactive)
11 | NC(=O)COC(=O)CNC(=O)c1ccc(Cl)cc1 | 125% | 98% (inactive) | 125% (inactive) | 86.1% (inactive) | 101% (inactive) | 16.1% (inactive) | 84.7% | 101% | -2.4% (inactive) | -0.81% (inactive)
12 | C=CCSC1=C(C#N)C(c2ccccc2Cl)CC(=O)N1 (stereo not given) | 72% | 85.5% (inactive) | 72% (inactive) | 103% (inactive) | 96.5% (inactive) | 1.45% (inactive) | 95.1% | 96.5% | 0.27% (inactive) | -2.26% (inactive)
13 | Cc1c2c(nc3nc4ccccc4n13)CC(C)(C)CC2=O | 130% | 100% (inactive) | 130% (inactive) | 91.1% (inactive) | 70.9% (inactive) | 36.9% (inactive) | 34% | 70.9% | -3.42% (inactive) | 4.43% (inactive)
14 | O=C(NCc1ccco1)C1CC(=O)N(c2ccc(F)cc2)C1 (stereo not given) | 96.5% | 97% (inactive) | 96.5% (inactive) | 108% (inactive) | 108% (inactive) | 16% (inactive) | 91.5% | 108% | -0.93% (inactive) | -1.61% (inactive)
15 | COc1ccc(CC(=O)OCc2nnc(C3COc4ccccc4O3)o2)cc1OC (stereo not given) | 116% | 104% (inactive) | 116% (inactive) | 91.3% (inactive) | 104% (inactive) | 19.8% (inactive) | 83.7% | 104% | -2% (inactive) | -1.64% (inactive)
16 | CC(C)=CC(=O)Nc1ccc(Br)cc1 | 77.5% | 104% (inactive) | 77.5% (inactive) | 107% (inactive) | 98.2% (inactive) | 6.66% (inactive) | 91.5% | 98.2% | 1.45% (inactive) | -9.35% (inactive)

Row | Compound | viability [1] | Her2 level [2] | viability [3] | viability [4] | viability [5] | differential viability (reversal) ([6]; H69AR cells + 2 uM doxorubicin) | viability [6, 9] | viability [6, 10] | inhibition [7] | inhibition [8]
17 | O=C(Nc1ccc(N2CCOCC2)cc1)c1cccc(S(=O)(=O)N2CCCC2)c1 | 88.5% | 85% (inactive) | 88.5% (inactive) | 96.8% (inactive) | 98.4% (inactive) | 5.26% (inactive) | 93.1% | 98.4% | -5% (inactive) | -2% (inactive)
18 | O=C1OCc2cc(NC(=O)C3CCCO3)ccc21 (stereo not given) | 92.5% | 122% (inactive) | 92.5% (inactive) | 101% (inactive) | 104% (inactive) | -0.78% (inactive) | 105% | 104% | 1.84% (inactive) | -1.83% (inactive)
19 | CC1Cc2cc(/C(O)=C3/C(=O)C(=O)N(CCN4CCOCC4)C3c3cccc(O)c3)ccc2O1 (stereo not given) | 98.5% | 120% (inactive) | 98.5% (inactive) | 98.9% (inactive) | 106% (inactive) | 2.56% (inactive) | 104% | 106% | 3.2% (inactive) | -5.32% (inactive)
20 | O=C(OCN1C(=O)c2ccccc2C1=O)c1ccc2c(=O)n3c(nc2c1)CCC3 | 109% | 85.5% (inactive) | 109% (inactive) | 112% (inactive) | 96.7% (inactive) | -0.565% (inactive) | 97.2% | 96.7% | -4.73% (inactive) | 14.8% (inactive)
21 | CCOC(=O)c1cc2cc(F)ccc2nc1C | 103% | 112% (inactive) | 103% (inactive) | 120% (inactive) | 108% (inactive) | 20.9% (inactive) | 87.1% | 108% | -0.93% (inactive) | -5.9% (inactive)
22 | CS(=O)(=O)NCc1ccc(C(=O)NCc2ccccc2)cc1 | 101% | 97% (inactive) | 101% (inactive) | 83.5% (inactive) | 113% (inactive) | 18.6% (inactive) | 94.4% | 113% | -4.47% (inactive) | 4% (inactive)
23 | CC(C)=CCCC(C)NC(=O)NC1CCCCC1 (stereo not given) | 91% | 94% (inactive) | 91% (inactive) | 106% (inactive) | 107% (inactive) | 18% (inactive) | 88.6% | 107% | -5.33% (inactive) | 2.74% (inactive)
24 | CCOc1ccc(NC(=O)CSc2nnc(Cc3cccn3C)n2-c2ccc(OC)cc2)cc1 | 82% | 81% (inactive) | 82% (inactive) | 79.5% (inactive) | 90.6% (inactive) | -5.27% (inactive) | 95.9% | 90.6% | -1.49% (inactive) | -8.03% (inactive)
25 | O=C(Cn1ccc2ccccc2c1=O)NCCC(=O)NC1CCN(Cc2ccccc2)CC1 | 58% | 106% (inactive) | 58% (inactive) | 107% (inactive) | 100% (inactive) | 17.5% (inactive) | 82.8% | 100% | 3.29% (inactive) | -4.91% (inactive)
26 | Cc1c(Cl)cccc1N1C(=O)c2ccccc2C1=O | 89.5% | 85.5% (inactive) | 89.5% (inactive) | 99.5% (inactive) | 111% (inactive) | 2.93% (inactive) | 108% | 111% | -4.86% (inactive) | -2.3% (inactive)
27 | CC(=O)CCc1c(C)[nH]c2ccccc2c1=O | 88.5% | 118% (inactive) | 88.5% (inactive) | 99.1% (inactive) | 93.2% (inactive) | 0.225% (inactive) | 93% | 93.2% | 5.84% (inactive) | 13.1% (inactive)
28 | Cc1ccc(NC(=O)CSc2nnc(-c3cnccn3)n2Cc2ccco2)cc1C | 80.5% | 93% (inactive) | 80.5% (inactive) | 80.6% (inactive) | 104% (inactive) | 6.65% (inactive) | 97.5% | 104% | -1.82% (inactive) | -7.67% (inactive)
29 | CCOC(=O)N1CCN(C(=O)CN2C(=O)COc3ccc(C)cc32)CC1 | 98% | 94.5% (inactive) | 98% (inactive) | 95.7% (inactive) | 94.2% (inactive) | 1.89% (inactive) | 92.3% | 94.2% | -2.89% (inactive) | 6% (inactive)
30 | CC(NS(=O)(=O)c1ccc(F)cc1)C(c1cccs1)N1CCN(C)CC1 (stereo not given) | 118% | 133% (inactive) | 118% (inactive) | 87.9% (inactive) | 96.7% (inactive) | 14.4% (inactive) | 82.3% | 96.7% | -3.29% (inactive) | -5.67% (inactive)
31 | Cc1c(C(=O)N2CCOCC2)oc2ccc(S(=O)(=O)N3CCCC3)cc12 | 95% | 109% (inactive) | 95% (inactive) | 94.3% (inactive) | 87.8% (inactive) | -6.14% (inactive) | 94% | 87.8% | -6.35% (inactive) | -4.59% (inactive)
32 | CCOC(=O)c1[nH]cc(-c2ccccc2)c1N1CCOCC1 | 92.5% | 89.5% (inactive) | 92.5% (inactive) | 98% (inactive) | 94.7% (inactive) | 9.26% (inactive) | 85.5% | 94.7% | -2.5% (inactive) | 0.55% (inactive)
